# Screening results (PubChem BioAssay)
# Shown are actives, neighbours in structure and some others; about 3.7% of the full set was active somewhere.
# KCNK9 inh – KCNK9 potassium channel inhibitors, primary screen, HEK293 cells, thallium flux; B-score at 10 µM; AID 488922, 2010; 1.2% of 310,000 active; Potassium channel subfamily K member 9 (Homo sapiens), Q9NPC2; FluxOR thallium flux fluorescence; stronger effect = lower value;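 active = ratio B-score over 3 SD below the library mean, with starting fluorescence within 5 SD of its mean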;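 also: negative B-score means less thallium flux so channel inhibition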
# KCNQ1 pot – potentiators or activators of KCNQ1 channel, primary screen, cell-based, thallium flux, high-throughput. Potassium voltage-gated channel subfamily KQT member 1 (Homo sapiens), P51787. CHO-K1 KCNQ1, thallium flux FluxOR fluorescence; stronger effect = higher value. B-score at 10 µM. 0.35% of 310,000 active. AID 2648, 2010;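 active = fluorescence ratio B-score, a plate-corrected score, at least three library SD, with initial intensity B-score within 5 SD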
#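 Assay system: CHO-K1 cells stably expressing KCNQ1. Medium: assay buffer for compound exposure, DMSO matched across wells. Timing: 37 °C overnight plating, 90-min dark dye load, 20-min compound pretreatment. Signal: kinetic FluxOR fluorescence, 10 s baseline plus 110 s post-stimulus.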
# Kir21 inh – inhibitors of mouse Kir2.1 inward-rectifier potassium channel. AID 1672, 2009. Inward rectifier potassium channel 2 (Mus musculus), P35561. 0.85% of 310,000 active. B-score at 10 µM. HEK293-Kir2.1, FluxOR thallium flux fluorescence; stronger effect = lower value;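 active = fluorescence ratio B-score at or below minus 3 SD of library scores, with starting-brightness B-score within 2 SD, cut at about -4.2 in these data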;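 also: channel flux triggered by added potassium and thallium sulfate stimulus; B-score of peak minus minimum fluorescence over baseline after thallium stimulus; more negative B-score means stronger Kir2.1 block with less thallium influx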
# hERG protect – hERG rescue from dofetilide block, primary screen, cell-based, CHO-hERG, FluxOR thallium flux, dofetilide IC70. activation (rescue from dofetilide block), less the hit threshold, % at 10 µM. dofetilide IC70 present. AID 1511, 2009. Voltage-gated inwardly rectifying potassium channel KCNH2 (Homo sapiens), Q12809. 0.51% of 310,000 active;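 active = activation above the mean of controls blocked by dofetilide plus 5 SD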;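 also: thallium influx through hERG after potassium depolarization seen as dye fluorescence rise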
# KCNQ1 block – inhibitors of human KCNQ1 channel, primary screen, cell-based, thallium flux, high-throughput; B-score at 10 µM; AID 2642, 2010; 1.3% of 310,000 active; CHO-K1 KCNQ1, FluxOR thallium flux fluorescence; stronger effect = higher value;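 active = compounds whose thallium flux B-score, printed positive for inhibition, exceeds three library SD while starting fluorescence stays within three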;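 also: channel opened by potassium depolarization with thallium stimulus after 20 min compound exposure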
# KCNK3 inh – human KCNK3 channel inhibitors, primary screen, CHO cells, FluxOR thallium flux, B-score; Potassium channel subfamily K member 3 (Homo sapiens), O14649; FluxOR fluorescence; stronger effect = lower value; B-score at 10 µM; 0.84% of 340,000 active; AID 602410, 2012;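 active = B-score under library mean minus 4 SD, starting fluorescence ratio at most library mean plus 5 SD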;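 also: more negative B-score means stronger inhibition of thallium flux through KCNK3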
# Target sequence (O14649 whole entry, looked up): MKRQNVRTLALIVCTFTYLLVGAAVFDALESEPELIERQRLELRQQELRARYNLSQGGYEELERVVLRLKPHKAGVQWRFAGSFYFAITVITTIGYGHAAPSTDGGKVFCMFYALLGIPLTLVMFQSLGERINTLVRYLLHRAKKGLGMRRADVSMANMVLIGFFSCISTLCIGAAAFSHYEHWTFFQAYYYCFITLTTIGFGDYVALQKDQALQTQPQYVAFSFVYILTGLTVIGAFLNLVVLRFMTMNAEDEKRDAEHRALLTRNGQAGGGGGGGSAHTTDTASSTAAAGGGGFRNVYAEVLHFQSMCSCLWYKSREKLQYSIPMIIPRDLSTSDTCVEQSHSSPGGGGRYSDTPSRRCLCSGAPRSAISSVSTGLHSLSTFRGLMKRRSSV
# KCNK3 confirm – retest of human KCNK3 channel inhibitors, confirmation, CHO cells, FluxOR thallium flux, triplicate; shares compounds with KCNK3 inh; 99% of 2,400 active; FluxOR fluorescence; 0% buffer, 100% carvedilol maximal block; ratio percent of control, % at 10 µM;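 active = ratio percent of control, averaged over triplicates, above buffer control mean plus 5 SD, cut at about 64% in these data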;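 also: ratio is the fluorescence rise from min to max over baseline after thallium stimulus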
# KCNK3 uninduced – thallium flux inhibition in non-induced cells, primary screen, counter-screen for KCNK3 inhibitor project, cell-based, non-induced KCNK3 line, FluxOR thallium, triplicate; shares compounds with KCNK3 inh; thallium flux ratio (lower = more inhibition) at 10 µM; 40% of 2,400 active; non-induced KCNK3 parental cells; stronger effect = lower value;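 active = thallium flux ratio, averaged over three wells, more than 5 SD below the buffer control mean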;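 also: host cells are CHO cells without KCNK3 induction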
# Hits are given with their value; i = inactive; nt = not tested or not shown.
SMILES,KCNK9 inh,KCNQ1 pot,Kir21 inh,hERG protect,KCNQ1 block,KCNK3 inh,KCNK3 confirm,KCNK3 uninduced
CCOC(=O)c1c(S(=O)(=O)NCCCc2ccco2)c(C)n(C)c1C,i,i,i,i,i,i,nt,nt
Cc1ccc(NC(=O)c2c(C(F)(F)F)nn(C)c2SCc2ccc(Cl)cc2)cc1C,i,i,i,i,i,-10,110,0.16
CCSc1nc2ccccc2n1Cc1cccc([N+](=O)[O-])c1,i,i,i,i,i,-8.8,95,i
CCCNC(=O)c1ccc(N2CCC3(CC2)CC(c2ccccc2)=NO3)c([N+](=O)[O-])c1,i,i,i,i,i,i,nt,nt
COc1ccc(C(=O)Nc2cc(OC)ccc2OC)cc1,i,i,i,i,i,i,nt,nt
C=CCSc1nc2sc(C)c(C)c2c(=O)n1CC=C,i,i,i,i,i,i,nt,nt
CCc1ccc(NC(=O)N(CCCN2CCOCC2)C(C)c2cc3cccc(OC)c3o2)cc1 (stereo not drawn),i,i,i,i,i,-8.83,118.0,i
Cc1ccc(SCCNC(=O)/C=C/c2ccccc2Cl)cc1,i,i,i,i,i,-14.4,122.7,0.129
CCOC(=O)c1ccccc1NC(=O)C(C)Oc1ccccc1 (stereo not drawn),i,i,i,i,i,-9.97,78.0,i
CCCCn1c(N)c(N(CCOC)C(=O)c2c(C)noc2C)c(=O)[nH]c1=O,i,i,i,i,i,i,nt,nt
COc1ccc(Br)cc1/C=N/NC(=O)c1nc(-c2ccccc2)n2c1CCCCC2,i,i,i,i,6,-12,113,0.14
COC(=O)c1cccc(NC(=O)CC2C(=O)NCCN2C(=O)Nc2cc(C)cc(C)c2)c1 (stereo not drawn),i,i,i,i,i,-9.2,119,0.14
N#Cc1cc2c(nc1SCC(O)CS(=O)(=O)Cc1ccc(Cl)cc1)CCCC2 (stereo not drawn),i,i,i,i,i,-11,109,0.15
Cc1cc(NC(=O)c2cccc3c2C(=O)N(C2CCCCC2)C3)ccc1Br,i,i,i,i,i,i,nt,nt
Cc1ccc2nc(N/N=C\c3ccc([N+](=O)[O-])o3)nc(-c3ccccc3)c2c1,-6.9,i,i,i,7,-11,147,0.087
O=C(Cn1cnc2scc(-c3cccc([N+](=O)[O-])c3)c2c1=O)NCc1ccco1,i,i,i,i,i,i,nt,nt
Oc1ccccc1/C=N/c1c(-c2ccco2)nc2ccccn12,i,i,i,i,i,-9.74,94.7,i
COC(=O)c1c(C)oc(C)c1S(=O)(=O)NCc1ccc(OC)cc1,i,i,i,i,i,i,nt,nt
COC(=O)CSc1nc(Cc2ccccc2)nc2ccccc12,i,i,i,i,i,-8.7,119,i
Cc1cc(N2CCCC2)c(F)cc1/C=C\[N+](=O)[O-],i,i,-7.7,i,i,-10.4,128.0,0.0987
Cc1cccc(OCC(=O)NC2CCCc3ccccc32)c1C (stereo not drawn),i,i,i,i,i,i,nt,nt
CCCCNc1oc(-c2cccs2)nc1S(=O)(=O)c1ccccc1,i,i,i,i,i,-9.5,127,0.13
COc1ccc(OC)c(-c2csc(N(Cc3ccco3)C(=O)c3ccco3)n2)c1,-7.3,i,i,i,i,-12,102,i
c1ccc(-c2nc(NCCCn3ccnc3)c3ccccc3n2)cc1,i,i,i,i,i,-11,100,0.15
O=S(=O)(Nc1cccc(-n2cnnn2)c1)c1ccccc1,i,i,i,i,i,i,nt,nt
SMILES,KCNK9 inh,KCNQ1 pot,Kir21 inh,hERG protect,KCNQ1 block,KCNK3 inh,KCNK3 confirm,KCNK3 uninduced
C[C@@H](CN=[N+]=[N-])CN1CC[C@H](C(C)(C)C)CCC1=O,i,i,i,i,i,i,nt,nt
CCN1C(=O)[C@H]2[C@@H](c3ccc(C)cc3)N3C(=O)N(c4ccc(C)cc4)C(=O)[C@@]3(CC)[C@H]2C1=O,i,i,i,i,i,i,nt,nt
Cc1cc(C(=O)CSc2n[nH]c(-c3ccccc3F)n2)c(C)n1Cc1cccs1,i,i,i,i,i,-10,92,i
CC(C)(C)NCCOCCOc1ccccc1-c1ccccc1,i,i,i,i,i,i,nt,nt
CC1=C(C(=O)N2CCCC(N3CCN(c4cccc(Cl)c4)CC3)C2)OCCO1 (stereo not drawn),i,i,i,i,i,i,nt,nt
CN(C)CCNC(=O)c1c(CSc2ccc(Cl)cc2)noc1C(=O)NCc1ccccc1,i,i,i,i,i,i,nt,nt
O=C1/C(=C\c2ccc(O)cc2)SC(=S)N1/N=C/c1ccc(O)cc1,i,i,i,i,7,-8.8,109,0.15
O=C(Nc1cccc(NC(=O)c2cccs2)c1)c1cccnc1,i,i,i,i,i,-9.26,89.0,i
CN(Cc1nccs1)C(=O)C1CCC(=O)N(CCCc2ccccc2)C1 (stereo not drawn),i,i,i,i,i,i,nt,nt
CCc1ccc2c(c1)C1(NN=C(c3cccc4ccccc34)S1)C(=O)N2 (stereo not drawn),i,i,i,i,15,-12.6,148.7,0.132
Cn1c(=O)c2nc(-c3ccccc3)c(-c3ccccc3)nc2n(C)c1=O,i,i,i,i,i,i,nt,nt
COc1cc(NC(=O)CSCC(=O)Nc2cccc(C(F)(F)F)c2)c(Cl)cc1Cl,i,i,i,i,7,-11,115,i
Fc1ccc(-c2cnc(-c3cccs3)o2)cc1,i,i,i,i,i,-9.56,92.7,0.153
COc1ccccc1CCNC(=O)CCn1nc(C)c2c(C)n(-c3ccccc3)nc2c1=O,i,i,i,i,i,i,nt,nt
Cc1c(C(=O)Nc2ccc(S(=O)(=O)N(C)C3CCN(C)CC3)cc2)oc2ccccc12,nt,nt,nt,nt,nt,i,nt,nt
CN(CCC1CCOCC1)C(=O)C1CCC(=O)N(CCc2cccc(F)c2)C1 (stereo not drawn),i,i,i,i,i,i,nt,nt
Cc1cc(C)n2nc(SCc3cccc(F)c3)nc2n1,i,i,i,i,i,i,nt,nt
CCOC(=O)c1ccc(NC(=O)CSc2nncn2-c2cccnc2)cc1,i,i,i,i,i,i,nt,nt
CCOC(=O)c1cc(-c2ccco2)nc2c1c(C)nn2-c1ccccc1,i,i,i,i,i,-9.37,93.0,i
Cn1cccc1C1C=C(c2ccc(C(C)(C)C)cc2)Nc2ncnn21 (stereo not drawn),i,i,i,i,i,-9.14,110.7,i
